# Measured values collected from several papers.
# Lines come from different studies, so protocols differ.
SMILES,technique,sample,time,logP
CC(=O)N1N=C(c2cccc(O)c2)CC1c1ccc(Cl)cc1 (stereo not shown),potentiometric,,,2.98
N#Cc1[nH]nnc1-c1cc(Cl)cc(/C=C/c2cccc(C(F)(F)F)c2)c1,potentiometric,,,5.4
C=C(C)[C@@H]1CCC(C)=C[C@H]1c1c(O)cc(CCCCC)cc1O,,,,7.11
CNCc1cc(-c2ccccc2F)n(S(=O)(=O)c2cccnc2)c1,,,,2.74
CNC(=O)c1ccccc1Sc1ccc2c(/C=C/c3ccccn3)n[nH]c2c1,,,,3.1
CS(=O)(=O)N1CCN(Cc2cc3nc(-c4cccc5[nH]ncc45)nc(N4CCOCC4)c3s2)CC1,,,,3.22
CC1=NN(CNc2ccccc2[N+](=O)[O-])C(=O)C1=NNn1c(-c2ccccc2)nc2ccccc2c1=O,,,,5.08
O=C(c1cc(Cc2n[nH]c(=O)c3ccccc23)ccc1F)N1CCN(C(=O)C2CC2)CC1,,,,1.55
CCCCC1=NC2(CCCC2)C(=O)N1Cc1ccc(-c2ccccc2S(=O)(=O)Nc2noc(C)c2C)c(COCC)c1,,,,4.26
Clc1cc2c(c3ncccc13)OCN(CCc1ccccc1)C2,,,,4.54
CC1=NN(CNc2ccc(O)cc2)C(=O)C1=NNn1c(-c2ccccc2)nc2ccccc2c1=O,,,,4.19
N#Cc1[nH]nnc1-c1csc(-c2ccc(Cl)cc2)n1,potentiometric,,,4.5
CC1=NN(CNc2c(O)c(S(=O)(=O)O)cc3ccccc23)C(=O)C1=NNn1c(-c2ccccc2)nc2ccccc2c1=O,,,,5.01
Nc1nc2[nH]cc(CCc3ccc(C(=O)N[C@@H](CCC(=O)O)C(=O)O)cc3)c2c(=O)[nH]1,,water,24 h,-0.842
CC1=NN(CNc2ccc(Cl)cc2)C(=O)C1=NNn1c(-c2ccccc2)nc2ccccc2c1=O,,,,5.1
C=C[C@H]1C[N@]2CC[C@H]1C[C@@H]2C(O)c1ccnc2ccc(OC)cc12 (stereo partly shown),,water,,3.17
